From ChEMBL document CHEMBL4321802, “Antioxidant-Conjugated 1,2,4-Triazolo[4,3-a]pyrazin-3-one Derivatives: Highly Potent and Selective Human A2A Adenosine Receptor Antagonists Possessing Protective Efficacy in Neuropathic Pain” (J Med Chem, 2019)
Active and inactive are the calls of the source.

Assays:
Adenosine receptor A2b = biological target: T1, Adenosine receptor A2b (Homo sapiens, UniProt P29275); assay: Antagonist activity at human adenosine A2B receptor expressed in CHO cells assessed as inhibition of NECA-stimulated adenylyl cyclase activity by Glo-sensor cAMP assay; type: functional, cell-based
T1 sequence (P29275 whole entry): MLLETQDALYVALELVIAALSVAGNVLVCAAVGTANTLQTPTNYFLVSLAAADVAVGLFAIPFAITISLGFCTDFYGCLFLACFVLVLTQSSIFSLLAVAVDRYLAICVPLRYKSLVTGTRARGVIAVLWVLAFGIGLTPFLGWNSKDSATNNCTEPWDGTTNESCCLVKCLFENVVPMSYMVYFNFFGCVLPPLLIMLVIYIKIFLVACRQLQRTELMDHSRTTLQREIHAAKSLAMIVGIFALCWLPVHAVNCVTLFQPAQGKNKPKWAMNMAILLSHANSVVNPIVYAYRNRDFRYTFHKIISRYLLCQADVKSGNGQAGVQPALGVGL
Procedure, shortened: (§1)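 CHO cells stably expressing hA2A or hA2B AR and transiently the GloSensor cAMP biosensor. Cells were equilibrated 2 h at rt in CO2-independent medium with 3% v/v GloSensor reagent and 10% FBS. Compounds at graded concentrations were tested against NECA-induced cAMP rise; luminescence as % of maximal RLU. IC50 from nonlinear regression. Three to five runs in triplicate, mean ± S.E.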

Adenosine receptor A2a [1] = biological target: T2, Adenosine receptor A2a (Homo sapiens, UniProt P29274); assay: Displacement of [3H]NECA from human adenosine A2A receptor expressed in CHO cell membranes by radioligand competition assay
Adenosine receptor A3 = biological target: T3, Adenosine receptor A3 (Homo sapiens, UniProt P0DMS8); assay: Displacement of [3H]HEMADO from human adenosine A3 receptor expressed in CHO cell membranes by radioligand competition assay
T3 sequence (P0DMS8 whole entry): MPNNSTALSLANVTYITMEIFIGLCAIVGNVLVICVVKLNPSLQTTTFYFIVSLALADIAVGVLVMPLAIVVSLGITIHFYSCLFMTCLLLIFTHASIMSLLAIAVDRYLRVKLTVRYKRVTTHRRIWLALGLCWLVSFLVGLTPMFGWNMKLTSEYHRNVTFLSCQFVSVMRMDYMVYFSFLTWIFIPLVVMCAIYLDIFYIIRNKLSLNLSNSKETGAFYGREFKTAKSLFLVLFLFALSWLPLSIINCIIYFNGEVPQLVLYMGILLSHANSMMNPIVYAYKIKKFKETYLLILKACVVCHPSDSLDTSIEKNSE
Procedure, shortened: (§2)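 Membranes from stably transfected CHO cells were made by 1000 g, then 100 000g spins. hA1 used 1.0 nM [³H]CCPA in 50 mM Tris/HCl pH 7.4. hA3 used 1.0 nM [³H]HEMADO in 50 mM Tris/HCl, 10 mM MgCl2, 1 mM EDTA, pH 8.25. Ki from competition curves, each concentration tested three to five times in triplicate, mean ± S.E.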

Adenosine receptor A1 = biological target: T4, Adenosine receptor A1 (Homo sapiens, UniProt P30542); assay: Displacement of [3H]CCPA from human adenosine A1 receptor expressed in CHO cell membranes by radioligand competition assay; procedure, shortened: as §2
T4 sequence (P30542 whole entry): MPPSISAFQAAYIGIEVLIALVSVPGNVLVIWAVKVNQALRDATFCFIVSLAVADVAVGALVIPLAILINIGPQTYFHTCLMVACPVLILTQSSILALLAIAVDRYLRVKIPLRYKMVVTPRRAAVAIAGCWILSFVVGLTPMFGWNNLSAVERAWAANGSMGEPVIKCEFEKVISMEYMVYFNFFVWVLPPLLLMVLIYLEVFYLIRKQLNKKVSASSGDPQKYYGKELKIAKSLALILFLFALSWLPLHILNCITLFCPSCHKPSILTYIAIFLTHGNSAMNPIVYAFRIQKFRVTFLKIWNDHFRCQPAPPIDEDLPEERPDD

Mus musculus [2] = assay: Analgesic activity in CD1 albino mouse model of oxaliplatin-induced neuropathy hypersensitivity assessed as increase pain threshold at 1 to 10 mg/kg, po dosed from day 14 post oxaliplatin challenge and measured after 30 to 60 mins post dose by cold plate test; type: functional, organism-based
Procedure, shortened: (§3)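 Male CD-1 mice (22–25 g) given oxaliplatin 2.4 mg kg⁻¹ i.p. in 5% glucose on days 1-2, 5-9 and 12-14; controls got vehicle. On day 14, compounds suspended in 1% carboxymethylcellulose were given once p.o. Cold plate held at 4 °C ± 1 °C; latency to first hind-paw licking/lifting recorded, 60 s cut-off. Mean ± SEM, two experimental sets; one-way ANOVA with Bonferroni.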

Adenosine receptor A2a [3] = biological target: Adenosine receptor A2a (Rattus norvegicus, UniProt P30543); assay: Displacement of [3H]NECA from rat adenosine A2A receptor expressed in CHO cell membranes by radioligand competition assay
Microglia [4] = assay: Neuroprotective activity against 30 uM Oxaliplatin-induced neurotoxicity in Sprague-Dawley rat microglia assessed as cell viability at 10 uM incubated fro 24 hrs by MTT assay (reference value: 19.1 +/- 0.8%); type: functional
[5] = Half life in 50 mM Tris buffer; type: physicochemical
Procedure, shortened: (§4)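 Compounds incubated at 37 °C in 50 mM Tris buffer pH 7.4 or in pooled healthy-volunteer human plasma (stored -80 °C). Concentration followed over time by LC-MS/MS; t1/2 taken from the decay rate of ln(concentration) versus time. Half-lives above 240 min cannot be resolved and are given as ≥240. Ketoprofen ethyl ester served as plasma-activity reference.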

Adenosine receptor A2a [6] = biological target: T2, Adenosine receptor A2a; assay: Antagonist activity at human adenosine A2A receptor expressed in CHO cells assessed as inhibition of NECA-stimulated adenylyl cyclase activity by Glo-sensor cAMP assay; type: functional, cell-based; procedure, shortened: as §1
Microglia [7] = assay: Antioxidant activity in Sprague-Dawley rat microglia assessed as suppression of oxaliplatin-dependent increase in superoxide dismutase-inhibitable superoxide anion generation at 10 uM incubated for 4 hrs in presence of oxaliplatin by spectrophotometry based cytochrome c assay; type: functional, cell-based
Procedure, shortened: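 Primary neonatal (P1–P3) Sprague–Dawley rat cortical microglia (95–98% Iba1-positive), grown to confluence at 5×10⁵/well. Cells incubated 4 h at 37 °C in serum-free DMEM with cytochrome c (1 mg/ml), ± 100 µM oxaliplatin, ± compounds at 10 µM. Absorbance at 550 nm, minus the value with bovine SOD (300 mU/ml). O2•− calculated with ε 2.1×10⁴ M⁻¹ cm⁻¹, as µM/mg protein/4 h. Three experiments, mean ± SEM.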

Mus musculus [8] = assay: Analgesic activity in CD1 albino mouse model of oxaliplatin-induced neuropathy hypersensitivity assessed as increase pain threshold at 0.03 mg/kg, po dosed from day 14 post oxaliplatin challenge and measured after 30 to 60 mins post dose by cold plate test; type: functional, organism-based; procedure, shortened: as §3
[9] = Half life in human plasma; type: ADME, cell-free; procedure, shortened: as §4
Microglia [10] = assay: Neuroprotective activity against 10 uM Oxaliplatin-induced neurotoxicity in Sprague-Dawley rat microglia assessed as cell viability at 10 uM incubated fro 24 hrs by MTT assay (reference value: 33.2 +/- 1.3%); type: functional
Microglia [11] = assay: Antioxidant activity in Sprague-Dawley rat microglia assessed as suppression of oxaliplatin-induced reduction in catalase activity at 10 uM incubated for 24 hrs in presence of oxaliplatin by Amplex red dye based assay; type: functional, cell-based
Procedure, shortened: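 Primary rat microglia (5·10⁵ cells/well) exposed 24 h to oxaliplatin 10 µM ± compounds at 10 µM. Cells washed, scraped in PBS, freeze-thawed and spun 13,000×g for 10 min at 4 °C. Catalase read in the supernatant with an Amplex Red kit, normalised to BCA protein; untreated control set to 100%. Three experiments, mean ± SEM.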

Mus musculus [12] = assay: Analgesic activity in CD1 albino mouse model of oxaliplatin-induced neuropathy hypersensitivity assessed as increase pain threshold at 4 mg/kg, po dosed from day 14 post oxaliplatin challenge and measured up to 90 mins post dose by cold plate test; type: functional, organism-based; procedure, shortened: as §3
Mus musculus [13] = assay: Analgesic activity in CD1 albino mouse model of oxaliplatin-induced neuropathy hypersensitivity assessed as increase pain threshold at 40 mg/kg, po dosed from day 14 post oxaliplatin challenge and measured up to 90 mins post dose by cold plate test; type: functional, organism-based; procedure, shortened: as §3
Mus musculus [14] = assay: Analgesic activity in CD1 albino mouse model of oxaliplatin-induced neuropathy hypersensitivity assessed as increase pain threshold at 10 to 30 mg/kg, po dosed from day 14 post oxaliplatin challenge and measured after 15 to 45 mins post dose by cold plate test; type: functional, organism-based; procedure, shortened: as §3

T2 sequence (P29274 whole entry): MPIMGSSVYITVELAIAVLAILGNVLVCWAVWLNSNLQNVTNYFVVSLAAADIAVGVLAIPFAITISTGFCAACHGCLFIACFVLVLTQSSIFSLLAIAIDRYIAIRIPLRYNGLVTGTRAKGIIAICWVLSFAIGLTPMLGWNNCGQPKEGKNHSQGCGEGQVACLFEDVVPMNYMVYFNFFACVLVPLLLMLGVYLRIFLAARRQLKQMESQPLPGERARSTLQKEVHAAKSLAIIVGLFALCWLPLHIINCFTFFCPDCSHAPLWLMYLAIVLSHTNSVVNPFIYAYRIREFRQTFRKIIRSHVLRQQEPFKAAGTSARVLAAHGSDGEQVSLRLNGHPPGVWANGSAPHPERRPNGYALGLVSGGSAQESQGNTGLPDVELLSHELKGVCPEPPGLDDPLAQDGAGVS
Chain of Adenosine receptor A2a (Rattus norvegicus, UniProt P30543) (P30543 whole entry): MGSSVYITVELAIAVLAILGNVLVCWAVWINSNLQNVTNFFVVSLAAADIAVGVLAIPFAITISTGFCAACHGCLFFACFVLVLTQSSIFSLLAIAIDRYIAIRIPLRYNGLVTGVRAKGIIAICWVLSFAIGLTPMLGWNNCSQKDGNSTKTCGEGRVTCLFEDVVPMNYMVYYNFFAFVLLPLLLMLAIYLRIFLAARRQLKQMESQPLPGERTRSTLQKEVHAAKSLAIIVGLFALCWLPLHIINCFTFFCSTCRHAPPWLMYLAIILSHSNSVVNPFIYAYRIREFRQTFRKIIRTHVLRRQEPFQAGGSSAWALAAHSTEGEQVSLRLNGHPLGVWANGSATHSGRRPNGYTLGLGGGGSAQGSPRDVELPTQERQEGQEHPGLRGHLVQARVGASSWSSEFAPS

IC50 (Adenosine receptor A2b) | Ki (Adenosine receptor A2a [1]) | Ki (Adenosine receptor A3) | Ki (Adenosine receptor A1) | SMILES | also measured
> 30000 nM | 7.4 nM | 38 nM | 13 nM | Nc1nc(-c2ccc3c(c2)OCO3)cn2c(=O)n(-c3ccccc3)nc12 | 
> 30000 nM | 26 nM | 604 nM | 392 nM | NC(=O)COc1ccc(-c2cn3c(=O)n(-c4ccccc4)nc3c(N)n2)cc1 | 
> 30000 nM | 2.4 nM | 4100 nM | 379 nM | Nc1nc(-c2ccc(OCCNC(=O)CCCCC3CCSS3)cc2)cn2c(=O)n(-c3ccccc3)nc12 (stereo not drawn) | Activity (Mus musculus [2]): Dose-dependent effect; Ki (Adenosine receptor A2a [3]): 9 nM; Activity (Microglia [4]): 34.2%; half-life [5]: ≥ 4 h; IC50 (Adenosine receptor A2a [6]): 116 nM; Activity (Microglia [7]): Active; Activity (Mus musculus [8]): Active; half-life [9]: ≥ 4 h; Activity (Microglia [10]): 54.5%; Activity (Microglia [11]): Active
> 30000 nM | 2.5 nM | 100 nM | 21.3 nM | Cc1cc(-c2cn3c(=O)n(-c4ccccc4)nc3c(N)n2)cc(C)c1O | 
> 30000 nM | 5.7 nM | 80.1 nM | 59 nM | COc1ccc(-c2cn3c(=O)n(-c4ccccc4)nc3c(N)n2)cc1OC | 
> 30000 nM | 14.9 nM | 2130 nM | 289 nM | NCCOc1ccc(-c2cn3c(=O)n(-c4ccccc4)nc3c(N)n2)cc1 | 
 |  |  |  | O=C(O)CCCCC1CCSS1 (stereo not drawn) | Activity (Mus musculus [12]): inactive; Activity (Mus musculus [13]): inactive
> 30000 nM | 1.8 nM | > 30000 nM | 263 nM | C=CC(=O)Nc1ccc(-c2cn3c(=O)n(-c4ccccc4)nc3c(N)n2)cc1 | 
> 30000 nM | 14800 nM | > 30000 nM | 13700 nM | CC(C)(C)c1cc(C(=O)NCCOc2ccc(-c3cn4c(=O)n(-c5ccccc5)nc4c(N)n3)cc2)cc(C(C)(C)C)c1O | 
> 30000 nM | 8.2 nM | > 30000 nM | > 30000 nM | N#CCOc1ccc(-c2cn3c(=O)n(-c4ccccc4)nc3c(N)n2)cc1 | Ki (Adenosine receptor A2a [3]): 39 nM; Activity (Microglia [4]): 23%; half-life [5]: ≥ 4 h; IC50 (Adenosine receptor A2a [6]): 157 nM; half-life [9]: ≥ 4 h; Activity (Microglia [10]): 48.7%; Activity (Mus musculus [14]): Active
> 30000 nM | 0.17 nM | 8.6 nM | 4.5 nM | COc1c(C)cc(-c2cn3c(=O)n(-c4ccccc4)nc3c(N)n2)cc1C | 
> 30000 nM | 22.9 nM | 254 nM | 33.5 nM | Nc1ccc(-c2cn3c(=O)n(-c4ccccc4)nc3c(N)n2)cc1 | 
